# Laboratory results as given in PubChem BioAssay AID2247 (Johns Hopkins Ion Channel Center, 2010).
# The campaign covered roughly 300,000 compounds. About 1,200 (0.4%) were called active. This is one part of a sample in which actives are shown more often than they occur.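 Rule for the calls: active = B-score over 3 SD under the library average, no early fluorescence shift, positive overall ratio signal; inactive = the rest.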
# Molecular target: Short transient receptor potential channel 4 (Mus musculus) (UniProt Q9QUQ5)
# Assay: inhibitors of mouse TRPC4 channel, primary screen, Fluo4 calcium, HEK293 TRPC4beta/mu-opioid cells (AID 2247)
# Details: DAMGO-evoked Fluo4 calcium flux, at 10 µM; active compounds read low
# In short: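 Assay system – HEK293 line stably carrying TRPC4beta and mu-opioid receptor · Doses – single dose · Detection – Fluo4 calcium-dye fluorescence, kinetic read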
# Sequence of Short transient receptor potential channel 4 (Mus musculus) (Q9QUQ5 whole entry, looked up): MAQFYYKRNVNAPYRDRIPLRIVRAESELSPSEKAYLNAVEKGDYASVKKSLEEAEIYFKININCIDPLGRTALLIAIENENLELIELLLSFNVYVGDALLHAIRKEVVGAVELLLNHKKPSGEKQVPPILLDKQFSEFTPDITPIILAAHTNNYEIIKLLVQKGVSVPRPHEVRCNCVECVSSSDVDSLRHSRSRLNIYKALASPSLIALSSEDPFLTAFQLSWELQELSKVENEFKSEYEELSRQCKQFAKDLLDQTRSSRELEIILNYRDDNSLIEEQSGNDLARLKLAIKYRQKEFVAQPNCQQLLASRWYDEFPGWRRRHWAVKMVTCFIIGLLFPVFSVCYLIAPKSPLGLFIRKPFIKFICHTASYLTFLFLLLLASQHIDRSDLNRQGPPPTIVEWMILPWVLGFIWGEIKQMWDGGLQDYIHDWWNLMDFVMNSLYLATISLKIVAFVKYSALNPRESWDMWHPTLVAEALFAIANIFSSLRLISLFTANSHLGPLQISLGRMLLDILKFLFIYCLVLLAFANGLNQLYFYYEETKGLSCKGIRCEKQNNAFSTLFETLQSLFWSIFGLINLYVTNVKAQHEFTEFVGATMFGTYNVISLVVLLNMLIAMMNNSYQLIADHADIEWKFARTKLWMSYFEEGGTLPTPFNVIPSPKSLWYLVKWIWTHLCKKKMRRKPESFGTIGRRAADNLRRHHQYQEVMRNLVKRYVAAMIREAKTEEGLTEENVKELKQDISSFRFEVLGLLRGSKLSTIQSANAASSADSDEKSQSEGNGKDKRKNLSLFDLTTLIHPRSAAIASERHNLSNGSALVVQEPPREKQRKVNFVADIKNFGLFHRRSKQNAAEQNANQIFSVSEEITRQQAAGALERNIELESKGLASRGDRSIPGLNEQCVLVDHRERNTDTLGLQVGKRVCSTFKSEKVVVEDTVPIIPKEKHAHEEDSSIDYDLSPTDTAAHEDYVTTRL
row,SMILES,B-score
1,CN(C)c1ccc(NC(=O)CN2C3CCCC2CC(NC(=O)c2ccccc2)C3)cc1 (configuration not stated),-9 (active)
2,COc1cc(N2CCCC2)c(OC)cc1/C=C(/C#N)c1cccc(Br)c1,inactive
3,CCN(CC)CCN(C(=O)c1cc(Cl)sc1Cl)c1nc2cc3c(cc2s1)OCO3,inactive
4,CC(C)c1nc(N2CCOCC2)c(C#N)c2c1COC(C)(C)C2,inactive
5,CC(=O)Oc1ccc(NC(=O)CCC2CCCCC2)c(C(=O)O)c1,-6 (active)
6,O/N=C(\C[n+]1ccccc1)c1ccc(Br)cc1,inactive
7,CC(NCc1ccccc1OC1CCCC1)c1ccccc1 (configuration not stated),-6 (active)
8,O=S(=O)(O)Oc1c[nH]c2ccccc12,inactive
9,O=C(CSc1nc2ccccc2c(=O)n1CCCO)N1CCc2ccccc21,-7 (active)
10,NC(=O)c1cc2ccccc2o/c1=N/NC(=O)c1cccc(F)c1,inactive
11,O=C(CN(Cc1ccc(Br)cc1)S(=O)(=O)c1ccccc1)NCc1ccncc1,inactive
12,CN(CC(=O)N1CCN(c2ccccc2)CC1)S(=O)(=O)c1cccs1,inactive
13,CC(C)(C)NCc1cc(Br)ccc1OC1CCCC1,inactive
14,Cc1ccc2nc(C)cc(N/N=C/c3ccc(F)cc3)c2c1,inactive
15,CCOC(=O)c1cc(C#N)c(N2CCCCC2)nc1-c1ccccc1,-8 (active)
16,CSc1ccc(/C=N/NC(=O)c2cccc(Cl)c2)cc1,inactive
17,N#Cc1c(NC(=O)C2CCCO2)sc2c1CCCCC2 (configuration not stated),inactive
18,CCc1ccc(C(CNc2nc(C(F)(F)F)nc3ccccc23)N(C)C)cc1 (configuration not stated),-7 (active)
19,Cc1cc(C(C)(C)C)n2nc(C)c(-c3ccccc3)c2n1,inactive
20,COc1ccc(-c2n[nH]c(C)c2-c2ccccc2OC)c(O)c1,-6 (active)
21,COc1ccc(CN(C)Cc2nc3cc(OC)c(OC)cc3c(=O)[nH]2)c(OC)c1,inactive
22,Cc1ccc(O)c(CNc2nc3ccccc3[nH]2)c1,-7 (active)

row,SMILES,B-score
1,CCC(C)OC(=O)C(C)Oc1ccc(-c2ccccc2)cc1 (configuration not stated),inactive
2,Cc1ccnc(N2CCN(C(=O)CSc3nc4ccccc4nc3N3CCCCC3)CC2)c1,inactive
3,COc1ccnc2c1c(=O)n(Cc1cccc(F)c1)c(=O)n2C,inactive
4,CC1(C)OC(=O)C(=CNC(CO)C(=O)O)C(=O)O1 (configuration not stated),inactive
5,CCCn1nc(NS(=O)(=O)c2ccc(F)cc2)c2cc3ccccc3nc21,inactive
6,COc1cc(NS(=O)(=O)c2ccc3ccccc3c2)c2ncccc2c1,-6 (active)
7,CCCCc1nc(SCC(=O)Nc2nnc(C(C)C)s2)n[nH]1,inactive
8,COc1ccc(-n2ncc3c(SCC(=O)NNC(C)=O)ncnc32)cc1,inactive
9,Cc1ccc(CN2CCC(n3nccc3NC(=O)CCCc3ccccc3)CC2)o1,inactive
10,CN1OC(COC(=O)c2ccc(Cl)cc2)CC1c1ccccc1 (configuration not stated),inactive
11,CCN(CC)C(=O)Cn1cc(S(=O)(=O)CC(=O)NCc2ccc3c(c2)OCO3)c2ccccc21,inactive
12,Cc1cc(C)n2nc(C(=O)OCC(=O)N(CCC#N)c3ccc(F)cc3)nc2n1,inactive
13,COc1ccccc1CN1CCN(C(c2ccccc2)c2ccccc2)CC1,inactive
14,Nc1ccc(C(=O)N2CCN(S(=O)(=O)c3ccc(Cl)cc3)CC2)cc1[N+](=O)[O-],inactive
15,O=C(Nc1cccc(S(=O)(=O)NC2=NCCC2)c1)C1CCCCC1,inactive
16,COc1ccc(NC(=O)CCCC2CCCCC2)c(OC)c1,inactive
17,CC1(C)OC(=O)C(=CSc2ccc(C(C)(C)C)cc2)C(=O)O1,inactive
18,Cc1ccc(-c2csc(NCCc3nc4cc(Cl)c(Cl)cc4n3CCOCCO)n2)cc1,inactive
19,CCCCCCCCCOC1OC(CO)C(O)C(O)C1NC(C)=O (configuration not stated),inactive
20,O=C(O)c1n[nH]nc1-c1ccccc1,inactive
21,O=C(COc1ccccc1Cl)Nc1ccccc1C(=O)NC1CC1,inactive
22,CCc1nc(SCC(=O)Nc2ccccc2OC)n[nH]1,inactive

row,SMILES,B-score
1,Cc1ccc(CN(C(=O)c2sc3ccccc3c2Cl)C2CCS(=O)(=O)C2)cc1 (configuration not stated),inactive
2,Cc1nn(-c2ccccc2)c(=O)c2noc(C)c12,inactive
3,COc1ccc(/C(C)=N/N2CCOCC2)c(O)c1,inactive
4,O=C(O)CCn1cc(/C=C/C(=O)c2ccc(Cl)cc2)c(-c2cccc(Br)c2)n1,-6 (active)
5,Oc1ccc(-c2nnc(Nc3ccccc3)c3ccccc23)cc1,inactive
6,Clc1ccc(COn2c(-c3ccc(Cl)cc3Cl)nc3ncccc32)cc1,-9 (active)
7,COc1ccc(CCN2C(=O)C(C)=C(C)C2=O)cc1OC,inactive
8,CCCCn1c(N)c(N(CCOC)C(=O)c2cccc(S(=O)(=O)N3CCCCC3)c2)c(=O)[nH]c1=O,inactive
9,COc1ccc(CCN(C)CCN2C(=O)c3ccccc3C2=O)cc1OC,-8 (active)
10,O=[N+]([O-])c1ccccc1Nc1ccc(O)cc1,-6 (active)
11,FC(F)Oc1ccccc1NC(=S)Nc1cccc(Cl)c1Cl,-7 (active)
12,N#Cc1c(NC(=O)C2CC(Cl)=CCC2C(=O)O)sc2c1CCCCC2 (configuration not stated),-6 (active)
13,O=C(CN1CCN(c2ccccc2F)CC1)c1ccc2c(c1)OCO2,inactive
14,C=C(C)COc1ccc(-c2n[nH]c(C)c2-c2ccccc2OC)c(O)c1,inactive
15,COc1ccccc1NC(=S)NC(=O)C(C)C,inactive
16,CC(=O)Nc1ccc(S(=O)(=O)Oc2ccc(Br)cc2C(=S)N2CCOCC2)cc1,inactive
17,CCC1CCCCN1S(=O)(=O)Cc1ccccc1Cl (configuration not stated),inactive
18,COC(=O)c1sccc1NC(=O)CCC1CCCC1,inactive
19,Cn1ncc(Br)c1C(=O)NC1CCCC1,inactive
20,COc1ccc(N(CC(=O)Nc2cc(OC)cc(OC)c2)S(=O)(=O)c2c(C)n[nH]c2C)cc1,inactive
21,Cc1ccc(OCC(=O)NNC(=S)NCc2ccccc2)cc1,inactive
22,N#Cc1c(-c2ccccc2)nc(SCc2cccc(C(F)(F)F)c2)[nH]c1=O,inactive

row,SMILES,B-score
1,COc1ccc(CCN2C(=O)C3CC=C(C)CC3C2=O)cc1OC (configuration not stated),inactive
2,O=C(O)C(F)(F)C(NCc1ccccc1)c1ccccc1 (configuration not stated),inactive
3,Cc1cc(N/N=C/c2ccccc2F)c2ccccc2n1,-8 (active)
4,O=C(CSc1ncnc2c1oc1ccccc12)NC1CCCC1,inactive
5,COc1ccc(CCN(C)C(=O)C2CCCN(Cc3ccc(OC)c(OC)c3)C2)cc1OC (configuration not stated),inactive
6,N#Cc1c(-c2ccccc2)nc(SCc2ccc([N+](=O)[O-])cc2)[nH]c1=O,inactive
7,Cc1[nH]n(C)c(=O)c1C(=O)c1c(-c2c(Cl)cccc2Cl)noc1C,-6 (active)
8,CCCCCn1c(=O)[nH]c2cc(C(=O)NCCCN3CCCCC3C)ccc2c1=O (configuration not stated),inactive
9,Cc1ccc(Nc2ccc(C(N)=O)cc2[N+](=O)[O-])cc1,inactive
10,COc1cccc(CNc2ncc(-c3ccccc3)n2C)c1,inactive
11,COC(=O)c1onc(-c2c(OC)cc(OC)cc2OC)c1C(=O)OC,inactive
12,Cc1ccccc1OCC(=O)NNC(=O)c1ccc(-n2cncn2)c([N+](=O)[O-])c1,inactive
13,CCOc1ccc(CCNC(=O)CN2C(=O)NC3(CCc4ccccc43)C2=O)cc1OCC (configuration not stated),inactive
14,Cc1ccc(CSc2nc(-c3ccccc3)c(C#N)c(=O)[nH]2)cc1,-6 (active)
15,Cc1ccc(S(=O)(=O)N(CC(O)CN2CCCCC2)c2cccc([N+](=O)[O-])c2)cc1 (configuration not stated),inactive
16,COc1ccccc1C(=O)N(Cc1ccc(C)o1)C1CCS(=O)(=O)C1 (configuration not stated),inactive
17,CCCCN(Cc1ccccc1)C(=O)C1CCN(Cc2sccc2C)CC1,-6 (active)
18,COc1ccc2[nH]c(=O)c(CN(Cc3cccnc3)S(=O)(=O)c3ccccc3F)cc2c1,inactive
19,CCN1CCN(CC(=O)Nc2sc3c(c2C#N)CCC3)CC1,inactive
20,Cc1nc2ccccc2n1C(=O)N1CCOCC1,inactive
21,Cc1ccc(C(=O)Nc2nnc(C3=COCCO3)o2)cc1C,-6 (active)
22,Oc1ccc(/C=N/Nc2nc(-c3ccccc3F)nc3ccccc23)c(O)c1,inactive

row,SMILES,B-score
1,Cc1cccc(Cn2c(SCCO)nc3c2c(=O)n(C)c(=O)n3C)c1,inactive
2,Cc1ccc(S(=O)(=O)N2CCC(C)CC2)cc1C(=O)NCc1ccccn1,inactive
3,Cn1c(=O)[nH]c(=O)c2c1nc(NCCCn1ccnc1)n2Cc1cccc(Br)c1,inactive
4,Cc1cc(C)c(S(=O)(=O)NCC(c2ccc3c(c2)OCO3)N2CCOCC2)c(C)c1 (configuration not stated),inactive
5,COCCn1c(SC(C)C(=O)NC2CC2)nnc1-c1cccc(C)c1 (configuration not stated),inactive
6,COc1ncnc2sc3c(c12)CCCC3,-6 (active)
7,CN(C)CCN(C(=O)CN1C(=O)c2ccccc2C1=O)c1nc2cc3c(cc2s1)OCCO3,inactive
8,Cc1cccc2cc(CN(Cc3ccc4c(c3)OCO4)Cc3nnnn3C3CCCC3)c(=O)[nH]c12,inactive
9,COc1ccc(CNC(=O)[C@@H]2CC=C[C@@H]3CCN(C4CC4)C(=O)[C@@H]32)cc1,inactive
10,COc1ccc(OC)c(C(C)NC(=S)Nc2ccc(S(=O)(=O)Nc3ncccn3)cc2)c1 (configuration not stated),inactive
11,COc1ccc(C(=O)NC2CC(C)(C)Cc3c2cnn3-c2ccccc2)c(OC)c1 (configuration not stated),inactive
12,CCc1nn(CCCC(=O)Nc2ccc(C)c(C)c2)c(=O)c2cc3occc3n12,inactive
13,O=C(OCC(=O)N1CCCC1=O)c1cc(S(=O)(=O)N2CCOCC2)ccc1Cl,inactive
14,CCCSc1nc2c(c(=O)n(C)c(=O)n2C)n1Cc1ccc(C)cc1,inactive
15,O=[N+]([O-])c1cccc(Nc2c3ccccc3nc3ccccc23)c1,-7 (active)
16,CC(C)n1c(-c2cccs2)nc2ccccc21,inactive
17,COc1ccc(Nc2cc(Sc3ccc(OC)cc3)ncn2)cc1,inactive
18,CCOc1ccc(C(=O)Nc2ccc(CN3CCOCC3)cc2)cc1Cl,inactive
19,Nc1cc(N)nc(SCc2cccc(F)c2)n1,inactive
